Experimental data gathered from unrelated publications.
Protocols differ between the studies behind these lines.
Observed: cell growth or viability

Structure (SMILES)	cell line	technique	time	IC50
CS(=O)(=O)c1ccc(-n2cc(C=N/N=c3\[nH]c(-c4ccc(Br)cc4)cs3)c(-c3ccc([N+](=O)[O-])cc3)n2)cc1	F180	MTT	48 h	36.6 µM
COc1cc(Nc2nccc(-c3cnn4nc(OC)ccc34)n2)cc(C(F)(F)F)c1	NCI-H1581	ATP luminescence		0.41 µM
COc1cc(/C=C/C(=O)/C=C/c2cn(-c3ccccc3)nc2-c2ccccc2)cc(OC)c1O	LLC-PK1	MTT	72 h	10.2 µM
COc1ccc(CCNC(=O)C(=O)Nc2ccc(Cl)cc2)cc1	NCI-H2122			< 0.1 µM
Cc1nc(Nc2ncc(C(=O)Nc3c(C)cccc3Cl)s2)cc(N2CCN(CCO)CC2)n1	F180	MTT	48 h	32.2 µM
CC(C)c1cc(C(=O)N2Cc3ccccc3C2)c(O)c2nc[nH]c12	UMUC3	ATP luminescence	72 h	53 µM
CS(=O)(=O)c1ccc(-n2cc(/C=N/N=c3\[nH]c(-c4ccc([N+](=O)[O-])cc4)cs3)c(-c3ccc(Br)cc3)n2)cc1	F180	MTT	48 h	71.8 µM
Cn1nnc2c(-c3ccccc3)ncn2c1=O	U-118-MG	resazurin	7 days	3 µM
CC(C)Cc1ccc(-c2nn(-c3ccc(S(C)(=O)=O)cc3)cc2/C=N/N=c2\[nH]c(-c3ccc([N+](=O)[O-])cc3)cs2)cc1	F180	MTT	48 h	23.6 µM
Cc1cc(Nc2ncc(Cl)c(Nc3ccccc3S(=O)(=O)C(C)C)n2)c(OC(C)C)cc1C1CCNCC1	RD		72 h	2.18 µM
Cc1ncn2c(=O)n(C)nnc12	U-118-MG	resazurin	7 days	7 µM
COc1cccc2c1C(=O)c1c(O)c3c(c(O)c1C2=O)C[C@@](O)(C(=O)CO)C[C@@H]3O[C@H]1C[C@H](N)[C@H](O)[C@H](C)O1	Caco-2	MTT	24 h	12.3 µM
O=Cc1ccc(CO)o1	RD	WST-1	48 h	60.6 µM
CON=C1CCc2c(O)c(C(=O)N3Cc4ccccc4C3)cc(C(C)C)c21	UMUC3	ATP luminescence	72 h	78.2 µM
COc1cc2nccc(Oc3ccc(NC(=O)C4(C(=O)Nc5ccc(F)cc5)CC4)cc3)c2cc1OC	RD		72 h	1.21 µM
Cn1nnc2c(C(N)=O)ncn2c1=O	U-118-MG	resazurin	7 days	322 µM
CC(=O)O[C@H]1C(=O)[C@@]2(C)[C@H]([C@H](OC(=O)c3ccccc3)[C@]3(O)C[C@H](OC(=O)[C@H](O)[C@@H](NC(=O)c4ccccc4)c4ccccc4)C(C)=C1C3(C)C)[C@]1(OC(C)=O)CO[C@@H]1C[C@@H]2O	LLC-PK1	MTT	72 h	0.73 µM
c1csc([I+]c2cccs2)c1	Caco-2	trypan blue	48 h	~0.5 µM
O=c1[nH]cc(F)c(=O)[nH]1	RD	WST-1	48 h	21.1 µM
CC(C)c1cc(C(=O)N2Cc3ccccc3C2)c(O)c2ccoc12	UMUC3	ATP luminescence	72 h	71.6 µM
CN1C(=O)c2cc(C(N)=O)nc3c(N)c(Cl)c(N)c1c23	HCC44			15.3 µM
COc1cc(/C=C/C(=O)/C=C/c2c(C)nn(-c3cccc([N+](=O)[O-])c3)c2Cl)cc(OC)c1O	LLC-PK1	MTT	72 h	15.4 µM
C[C@@H]1[C@H](O)[C@@H](C)/C=C/C=C/C=C/C=C/C=C/C=C/C=C/[C@H](O[C@@H]2O[C@H](C)[C@@H](O)[C@H](N)[C@@H]2O)C[C@@H]2O[C@](O)(C[C@@H](O)C[C@@H](O)[C@H](O)CC[C@@H](O)C[C@@H](O)CC(=O)O[C@H]1C)C[C@H](O)[C@H]2C(=O)O	LLC-PK1	neutral red	48 h	0.6 µg/mL
CC(C)/N=C1\c2cc(C(N)=O)nc3c(N)c(Cl)c(N)c(c23)N1C	HCC44			0.5 µM

Structure (SMILES)	cell line	technique	time	IC50
CNC(=O)c1ccc(N2C(=S)N(c3cnc(C#N)c(C(F)(F)F)c3)C(=O)C23CCC3)cc1F	LAPC4	ATP luminescence	6 days	1.1 µM
COc1cc(/C=C/C(=O)/C=C/c2c(C)nn(-c3cccc([N+](=O)[O-])c3)c2Cl)cc(OC)c1OC	LLC-PK1	MTT	72 h	5.93 µM
COc1cccc(C(=O)O[C@@H]2CN3Cc4c(cc5c(c4OC)OCO5)[C@@]24C=C[C@H](OC)C[C@@H]34)c1	A2780	WST-1		> 10 µM
Cc1cccc(-n2ncc(Br)c(Br)c2=O)c1	NCI-H2122	resazurin	96 h	1.26 µM
CC(C)c1cc(C(=O)N2Cc3ccccc3C2)c(O)c2c1C(=O)C(C(F)(F)F)C2 (centres unmarked)	UMUC3	ATP luminescence	72 h	59.6 µM
Cn1nnc2c(C(N)=O)ncn2c1=O	U-118-MG	MTT	72 h	944 µM
O=C(Nc1ccc(Cl)cc1)c1ccc([N+](=O)[O-])o1	NCI-H1650	resazurin	96 h	0.38 µM
O=c1c(O)c(-c2ccc(O)cc2)oc2cc(O)cc(O)c12	RD	WST-1	48 h	54.1 µM
CC(O)(CS(=O)(=O)c1ccc(F)cc1)C(=O)Nc1ccc(C#N)c(C(F)(F)F)c1 (centres unmarked)	LAPC4	MTT	7 days	9 µM
O=c1c(O)c(-c2ccc(O)c(O)c2)oc2cc(O)cc(O)c12	RD	WST-1	48 h	29.8 µM
CN(C)C/C=C/C(=O)Nc1cc2c(Nc3ccc(F)c(Cl)c3)ncnc2cc1O[C@H]1CCOC1	Caco-2	MTT	72 h	3.1 µM
CC(C)Cc1ccc(-c2nn(-c3ccc(S(C)(=O)=O)cc3)cc2/C=N\N=C2/NC(=O)CS2)cc1	F180	MTT	48 h	44.6 µM
CC(C)C[C@H](NC(=O)[C@H](Cc1ccccc1)NC(=O)c1cnccn1)B(O)O	LoVo	ATP luminescence		0.015 µM
Cn1nnc2c(Cl)ncn2c1=O	U-118-MG	resazurin	7 days	60 µM
COc1cc(/C=C/C(=O)CC(=O)/C=C/c2ccc(O)c(OC)c2)ccc1O	LLC-PK1	MTT	72 h	> 25 µM
CC(C)c1cc(C(=O)N2Cc3ccccc3C2)c(O)c2c1CCC2	UMUC3	ATP luminescence	72 h	57.4 µM
COc1ccc(-c2nn(-c3ccc(S(C)(=O)=O)cc3)cc2/C=N/N=c2\[nH]c(-c3ccc(Br)cc3)cs2)cc1	F180	MTT	48 h	59.6 µM
CC(C)c1cc(C(=O)N2Cc3ccccc3C2)c(O)c2c1CCCC2=O	UMUC3	ATP luminescence	72 h	> 100 µM
COc1cc([C@@H]2c3cc4c(cc3[C@@H](O[C@@H]3O[C@@H]5CO[C@@H](C)O[C@H]5[C@H](O)[C@H]3O)[C@H]3COC(=O)[C@H]23)OCO4)cc(OC)c1O	Caco-2	MTS	72 h	14 µM
CC(C)c1cc(C(=O)N2Cc3ccccc3C2)c(O)c2c1C(=O)C=C2	UMUC3	ATP luminescence	72 h	1.18 µM
CNC(=O)c1cc(Oc2ccc(NC(=O)Nc3ccc(Cl)c(C(F)(F)F)c3)cc2)ccn1	Swiss-3T3	SRB		0.427 µM
CC(C)c1cc(C(=O)N2Cc3ccccc3C2)c(O)c2cc[nH]c12	UMUC3	ATP luminescence	72 h	> 100 µM
COc1cc(N2CCC(N3CCN(C)CC3)CC2)ccc1Nc1ncc(Cl)c(Nc2ccccc2S(=O)(=O)C(C)C)n1	RD		72 h	0.25 µM
